System: U2OS
Assay: Multiplex assay against U2OS
Type: toxicity, cell-based
Conditions: human
Procedure, shortened: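 Values for tubulin, mitochondrial-mass and membrane-permeability phenotypes are per cents of cells with healthy nuclei. These cells were identified by CellPathfinder machine-learning gating of live cells that had been stained at seeding with Hoechst33342, BioTracker Green Microtubule Cytoskeleton Dye, MitoTracker Red and Annexin V Alexa Fluor 680 and imaged on a CQ1 microscope at 37°C and 5% CO2 after compound addition. The gating first set Hoechst high-intensity objects apart from normal cells, then split normal cells into healthy, pyknosed or fragmented nuclei, and pyknosed cells into mitotic or apoptotic.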

[1] = 12 h, 1 µM, compound concentration 1 uM, replicate 1
[2] = 12 h, 1 µM, compound concentration 1 uM, replicate 2
[3] = 12 h, 10 µM, compound concentration 10 uM, replicate 1
[4] = 12 h, 10 µM, compound concentration 10 uM, replicate 2
[5] = 24 h, 1 µM, compound concentration 1 uM, replicate 1
[6] = 24 h, 1 µM, compound concentration 1 uM, replicate 2
[7] = 24 h, 10 µM, compound concentration 10 uM, replicate 1
[8] = 24 h, 10 µM, compound concentration 10 uM, replicate 2
[9] = 48 h, 1 µM, compound concentration 1 uM, replicate 1
[10] = 48 h, 1 µM, compound concentration 1 uM, replicate 2
[11] = 48 h, 10 µM, compound concentration 10 uM, replicate 1
[12] = 48 h, 10 µM, compound concentration 10 uM, replicate 2

O=C(NCC(=O)N1CC[C@H](N[C@H]2CC[C@@](O)(c3ccc(-c4ncccn4)cn3)CC2)C1)c1cccc(C(F)(F)F)c1 [PF-4136309]
Population Apoptotic (%) [1]: 79% | Population Fragmented Nuclei (%) [1]: 25% | Population Healthy Nuclei (%) [1]: 64% | Population Hoechst High Intensity Objects (%) [1]: 1% | Population Membrane Permeable-Phenotype (%) [1]: 6% | Population Mitochondria Different-Phenotype (%) [1]: 3% | Population Mitotic Cells (%) [1]: 20% | Population Normal (%) [1]: 98% | Population Pyknosed Nuclei (%) [1]: 9% | Population Tubulin-Different-Phenotype (%) [1]: 4% | Total Cell Count [1]: 249 | Population Apoptotic (%) [2]: 93% | Population Fragmented Nuclei (%) [2]: 13% | Population Healthy Nuclei (%) [2]: 74% | Population Hoechst High Intensity Objects (%) [2]: 4% | Population Membrane Permeable-Phenotype (%) [2]: 11% | Population Mitochondria Different-Phenotype (%) [2]: 5% | Population Mitotic Cells (%) [2]: 6% | Population Normal (%) [2]: 95% | Population Pyknosed Nuclei (%) [2]: 12% | Population Tubulin-Different-Phenotype (%) [2]: 8% | Total Cell Count [2]: 138 | Population Apoptotic (%) [3]: 68% | Population Fragmented Nuclei (%) [3]: 25% | Population Healthy Nuclei (%) [3]: 62% | Population Hoechst High Intensity Objects (%) [3]: 4% | Population Membrane Permeable-Phenotype (%) [3]: 15% | Population Mitochondria Different-Phenotype (%) [3]: 4% | Population Mitotic Cells (%) [3]: 31% | Population Normal (%) [3]: 95% | Population Pyknosed Nuclei (%) [3]: 12% | Population Tubulin-Different-Phenotype (%) [3]: 9% | Total Cell Count [3]: 242 | Population Apoptotic (%) [4]: 60% | Population Fragmented Nuclei (%) [4]: 22% | Population Healthy Nuclei (%) [4]: 66% | Population Hoechst High Intensity Objects (%) [4]: 1% | Population Membrane Permeable-Phenotype (%) [4]: 25% | Population Mitochondria Different-Phenotype (%) [4]: 10% | Population Mitotic Cells (%) [4]: 40% | Population Normal (%) [4]: 98% | Population Pyknosed Nuclei (%) [4]: 11% | Population Tubulin-Different-Phenotype (%) [4]: 11% | Total Cell Count [4]: 90 | Population Apoptotic (%) [5]: 80% | Population Fragmented Nuclei (%) [5]: 22% | Population Healthy Nuclei (%) [5]: 69% | Population Hoechst High Intensity Objects (%) [5]: 1% | Population Membrane Permeable-Phenotype (%) [5]: 4% | Population Mitochondria Different-Phenotype (%) [5]: 2% | Population Mitotic Cells (%) [5]: 20% | Population Normal (%) [5]: 98% | Population Pyknosed Nuclei (%) [5]: 8% | Population Tubulin-Different-Phenotype (%) [5]: 2% | Total Cell Count [5]: 304 | Population Apoptotic (%) [6]: 91% | Population Fragmented Nuclei (%) [6]: 16% | Population Healthy Nuclei (%) [6]: 76% | Population Hoechst High Intensity Objects (%) [6]: 3% | Population Membrane Permeable-Phenotype (%) [6]: 5% | Population Mitochondria Different-Phenotype (%) [6]: 4% | Population Mitotic Cells (%) [6]: 8% | Population Normal (%) [6]: 96% | Population Pyknosed Nuclei (%) [6]: 7% | Total Cell Count [6]: 169 | Population Apoptotic (%) [7]: 83% | Population Fragmented Nuclei (%) [7]: 23% | Population Healthy Nuclei (%) [7]: 62% | Population Hoechst High Intensity Objects (%) [7]: 3% | Population Membrane Permeable-Phenotype (%) [7]: 10% | Population Mitochondria Different-Phenotype (%) [7]: 3% | Population Mitotic Cells (%) [7]: 16% | Population Normal (%) [7]: 96% | Population Pyknosed Nuclei (%) [7]: 13% | Population Tubulin-Different-Phenotype (%) [7]: 3% | Total Cell Count [7]: 271 | Population Apoptotic (%) [8]: 75% | Population Fragmented Nuclei (%) [8]: 21% | Population Healthy Nuclei (%) [8]: 70% | Population Hoechst High Intensity Objects (%) [8]: 0% | Population Membrane Permeable-Phenotype (%) [8]: 15% | Population Mitochondria Different-Phenotype (%) [8]: 11% | Population Mitotic Cells (%) [8]: 25% | Population Normal (%) [8]: 99% | Population Pyknosed Nuclei (%) [8]: 7% | Population Tubulin-Different-Phenotype (%) [8]: 7% | Total Cell Count [8]: 102 | Population Apoptotic (%) [9]: 87% | Population Fragmented Nuclei (%) [9]: 14% | Population Healthy Nuclei (%) [9]: 74% | Population Hoechst High Intensity Objects (%) [9]: 2% | Population Membrane Permeable-Phenotype (%) [9]: 4% | Population Mitochondria Different-Phenotype (%) [9]: 3% | Population Mitotic Cells (%) [9]: 12% | Population Normal (%) [9]: 97% | Population Pyknosed Nuclei (%) [9]: 11% | Population Tubulin-Different-Phenotype (%) [9]: 3% | Total Cell Count [9]: 443 | Population Apoptotic (%) [10]: 96% | Population Fragmented Nuclei (%) [10]: 12% | Population Healthy Nuclei (%) [10]: 75% | Population Hoechst High Intensity Objects (%) [10]: 3% | Population Membrane Permeable-Phenotype (%) [10]: 6% | Population Mitotic Cells (%) [10]: 4% | Population Normal (%) [10]: 96% | Population Tubulin-Different-Phenotype (%) [10]: 4% | Total Cell Count [10]: 224 | Population Apoptotic (%) [11]: 69% | Population Fragmented Nuclei (%) [11]: 22% | Population Healthy Nuclei (%) [11]: 61% | Population Hoechst High Intensity Objects (%) [11]: 4% | Population Membrane Permeable-Phenotype (%) [11]: 9% | Population Mitochondria Different-Phenotype (%) [11]: 5% | Population Mitotic Cells (%) [11]: 30% | Population Normal (%) [11]: 95% | Population Pyknosed Nuclei (%) [11]: 15% | Population Tubulin-Different-Phenotype (%) [11]: 4% | Total Cell Count [11]: 360 | Population Apoptotic (%) [12]: 92% | Population Fragmented Nuclei (%) [12]: 20% | Population Healthy Nuclei (%) [12]: 60% | Population Hoechst High Intensity Objects (%) [12]: 0% | Population Membrane Permeable-Phenotype (%) [12]: 15% | Population Mitochondria Different-Phenotype (%) [12]: 8% | Population Mitotic Cells (%) [12]: 7% | Population Normal (%) [12]: 100% | Population Pyknosed Nuclei (%) [12]: 18% | Total Cell Count [12]: 138

O=C(O)Cc1ccccc1Nc1c(Cl)cccc1Cl [DICLOFENAC]
Population Apoptotic (%) [1]: 90% | Population Fragmented Nuclei (%) [1]: 15% | Population Healthy Nuclei (%) [1]: 78% | Population Hoechst High Intensity Objects (%) [1]: 5% | Population Membrane Permeable-Phenotype (%) [1]: 4% | Population Mitochondria Different-Phenotype (%) [1]: 4% | Population Mitotic Cells (%) [1]: 10% | Population Normal (%) [1]: 94% | Population Pyknosed Nuclei (%) [1]: 6% | Population Tubulin-Different-Phenotype (%) [1]: 4% | Total Cell Count [1]: 164 | Population Apoptotic (%) [2]: 84% | Population Fragmented Nuclei (%) [2]: 13% | Population Healthy Nuclei (%) [2]: 76% | Population Hoechst High Intensity Objects (%) [2]: 0% | Population Membrane Permeable-Phenotype (%) [2]: 5% | Population Mitochondria Different-Phenotype (%) [2]: 2% | Population Mitotic Cells (%) [2]: 15% | Population Normal (%) [2]: 99% | Population Pyknosed Nuclei (%) [2]: 10% | Population Tubulin-Different-Phenotype (%) [2]: 2% | Population Apoptotic (%) [3]: 75% | Population Fragmented Nuclei (%) [3]: 20% | Population Healthy Nuclei (%) [3]: 68% | Population Hoechst High Intensity Objects (%) [3]: 2% | Population Membrane Permeable-Phenotype (%) [3]: 8% | Population Mitochondria Different-Phenotype (%) [3]: 4% | Population Mitotic Cells (%) [3]: 25% | Population Normal (%) [3]: 97% | Population Pyknosed Nuclei (%) [3]: 11% | Population Tubulin-Different-Phenotype (%) [3]: 4% | Total Cell Count [3]: 258 | Population Apoptotic (%) [4]: 72% | Population Fragmented Nuclei (%) [4]: 14% | Population Healthy Nuclei (%) [4]: 76% | Population Hoechst High Intensity Objects (%) [4]: 3% | Population Mitochondria Different-Phenotype (%) [4]: 3% | Population Mitotic Cells (%) [4]: 27% | Population Normal (%) [4]: 96% | Population Pyknosed Nuclei (%) [4]: 9% | Population Tubulin-Different-Phenotype (%) [4]: 8% | Population Apoptotic (%) [5]: 92% | Population Fragmented Nuclei (%) [5]: 15% | Population Healthy Nuclei (%) [5]: 76% | Population Hoechst High Intensity Objects (%) [5]: 4% | Population Membrane Permeable-Phenotype (%) [5]: 2% | Population Mitochondria Different-Phenotype (%) [5]: 2% | Population Mitotic Cells (%) [5]: 7% | Population Normal (%) [5]: 95% | Population Pyknosed Nuclei (%) [5]: 7% | Population Tubulin-Different-Phenotype (%) [5]: 2% | Total Cell Count [5]: 191 | Population Apoptotic (%) [6]: 87% | Population Fragmented Nuclei (%) [6]: 19% | Population Healthy Nuclei (%) [6]: 70% | Population Hoechst High Intensity Objects (%) [6]: 3% | Population Membrane Permeable-Phenotype (%) [6]: 5% | Population Mitotic Cells (%) [6]: 12% | Population Normal (%) [6]: 96% | Population Pyknosed Nuclei (%) [6]: 10% | Total Cell Count [6]: 165 | Population Apoptotic (%) [7]: 72% | Population Fragmented Nuclei (%) [7]: 17% | Population Healthy Nuclei (%) [7]: 72% | Population Hoechst High Intensity Objects (%) [7]: 0% | Population Membrane Permeable-Phenotype (%) [7]: 3% | Population Mitochondria Different-Phenotype (%) [7]: 1% | Population Mitotic Cells (%) [7]: 27% | Population Normal (%) [7]: 99% | Population Pyknosed Nuclei (%) [7]: 10% | Population Tubulin-Different-Phenotype (%) [7]: 2% | Total Cell Count [7]: 311 | Population Apoptotic (%) [8]: 81% | Population Fragmented Nuclei (%) [8]: 15% | Population Healthy Nuclei (%) [8]: 77% | Population Hoechst High Intensity Objects (%) [8]: 1% | Population Membrane Permeable-Phenotype (%) [8]: 5% | Population Mitochondria Different-Phenotype (%) [8]: 2% | Population Mitotic Cells (%) [8]: 18% | Population Normal (%) [8]: 98% | Population Pyknosed Nuclei (%) [8]: 7% | Population Tubulin-Different-Phenotype (%) [8]: 4% | Total Cell Count [8]: 153 | Population Apoptotic (%) [9]: 100% | Population Fragmented Nuclei (%) [9]: 17% | Population Healthy Nuclei (%) [9]: 71% | Population Hoechst High Intensity Objects (%) [9]: 4% | Population Membrane Permeable-Phenotype (%) [9]: 4% | Population Mitochondria Different-Phenotype (%) [9]: 2% | Population Mitotic Cells (%) [9]: 0% | Population Normal (%) [9]: 95% | Population Pyknosed Nuclei (%) [9]: 10% | Population Tubulin-Different-Phenotype (%) [9]: 2% | Total Cell Count [9]: 271 | Population Apoptotic (%) [10]: 83% | Population Fragmented Nuclei (%) [10]: 15% | Population Healthy Nuclei (%) [10]: 70% | Population Hoechst High Intensity Objects (%) [10]: 3% | Population Mitochondria Different-Phenotype (%) [10]: 4% | Population Mitotic Cells (%) [10]: 16% | Population Normal (%) [10]: 96% | Population Pyknosed Nuclei (%) [10]: 14% | Population Tubulin-Different-Phenotype (%) [10]: 4% | Total Cell Count [10]: 216 | Population Apoptotic (%) [11]: 86% | Population Fragmented Nuclei (%) [11]: 16% | Population Healthy Nuclei (%) [11]: 73% | Population Hoechst High Intensity Objects (%) [11]: 2% | Population Membrane Permeable-Phenotype (%) [11]: 6% | Population Mitochondria Different-Phenotype (%) [11]: 1% | Population Mitotic Cells (%) [11]: 13% | Population Normal (%) [11]: 97% | Population Pyknosed Nuclei (%) [11]: 10% | Population Tubulin-Different-Phenotype (%) [11]: 2% | Total Cell Count [11]: 436 | Population Apoptotic (%) [12]: 100% | Population Fragmented Nuclei (%) [12]: 12% | Population Healthy Nuclei (%) [12]: 75% | Population Hoechst High Intensity Objects (%) [12]: 1% | Population Mitotic Cells (%) [12]: 0% | Population Normal (%) [12]: 98% | Population Pyknosed Nuclei (%) [12]: 11% | Population Tubulin-Different-Phenotype (%) [12]: 6% | Total Cell Count [12]: 220
